# Measurements pooled from the literature.
# Compare with care: the assays were run in different laboratories.
# Genome polyprotein protease: Genome polyprotein, protease (ZIKV, UniProt A0A024B7W1)
# HTR7: 5-hydroxytryptamine receptor 7 (HTR7, Homo sapiens, UniProt P34969)
# Cacna1b: Voltage-dependent N-type calcium channel subunit alpha-1B (Cacna1b, Rattus norvegicus, UniProt Q02294)
# DPP9: Dipeptidyl peptidase 9 (DPP9, Homo sapiens, UniProt Q86TI2)
# NR1H2: Oxysterols receptor LXR-beta (NR1H2, Homo sapiens, UniProt P55055)
Compound,target,read-out,mode,technique,concentration,pH,inhibition [%]
N=C(N)c1ccc2cc(OC(=O)c3ccc(N=C(N)N)cc3)ccc2c1,"Ubiquitin carboxyl-terminal hydrolase 14 (USP14, Homo sapiens, UniProt P54578)",enzyme activity,inhibitor,,10 µM,,0
CCCCCCCCCCCC(=O)OC[C@@H](COP(=O)(O)OCCNC(=O)c1ccc(Cn2c(=O)[nH]c3c(N)nc(OCCOC)nc32)cc1)OC(=O)CCCCCCCCCCC,"Alpha-1A adrenergic receptor (Adra1a, Rattus norvegicus, UniProt P43140)",ligand displacement,,radioligand,10 µM,,-11
Oc1cc(O)c2c(c1)O[C@H](c1cc(O)c(O)c(O)c1)[C@H](O)C2,Genome polyprotein protease,enzyme activity,inhibitor,FRET,100 µM,pH 7,7
C#Cc1n[nH]c2c(-c3cn([C@@H](C)c4ccccc4)c(=O)[nH]c3=O)cc(F)cc12,"Dual specificity protein kinase CLK3 (CLK3, Homo sapiens, UniProt P49761)",enzyme activity,inhibitor,,0.1 µM,,-0.8
O=c1cc(-c2ccccc2)oc2cc(O)cc(O)c12,Genome polyprotein protease,enzyme activity,inhibitor,FRET,100 µM,pH 7,19
O=C1N=C(N2CCCCN2)S/C1=C\c1ccc(F)cc1O,HTR7,ligand displacement,,radioligand,10 µM,,< 10
C[C@@H]1O[C@@H](OC[C@H]2O[C@@H](Oc3c(-c4ccc(O)c(O)c4)oc4cc(O)cc(O)c4c3=O)[C@H](O)[C@@H](O)[C@@H]2O)[C@H](O)[C@H](O)[C@H]1O,Genome polyprotein protease,enzyme activity,inhibitor,,200 µM,pH 8.5,95.4
O=C(O)c1cc(O)c(O)c(O)c1,Genome polyprotein protease,enzyme activity,inhibitor,FRET,100 µM,pH 7,15
CC(C)C[C@H](NC(=O)[C@H](Cc1ccccc1)NC(=O)c1cnccn1)B(O)O,"Suppressor of tumorigenicity 14 protein (ST14, Homo sapiens, UniProt Q9Y5Y6)",cell-free assay,inhibitor,,33 µM,,51.5
C[C@H](C(=O)N[C@H]1COc2ccccc2[C@@H]1S(C)(=O)=O)c1ccc(F)cc1,Cacna1b,cell-free assay,,,10 µM,,11
C#Cc1n[nH]c2c(-c3cn([C@@H](C)c4ccccn4)c(=O)[nH]c3=O)cc(F)cc12,"Cyclin-dependent kinase 8, with cyclin C (CDK8, Homo sapiens, UniProt P49336)",enzyme activity,inhibitor,,0.1 µM,,-1.7
N#Cc1ccc(NCCNCC(=O)N2N=CCC2C#N)nc1 (centres unmarked),DPP9,enzyme activity,inhibitor,,1 µM,,49
Cn1cc(-c2cccc(N3CCc4c(sc5c4CC(C)(C)C5)C3=O)c2CO)cc(Nc2ccncn2)c1=O,"MAP kinase-activated protein kinase 3 (MAPKAPK3, Homo sapiens, UniProt Q16644)",enzyme activity,inhibitor,,1 µM,,4
CN(C)C(=O)COC(=O)Cc1ccc(OC(=O)c2ccc(NC(=N)N)cc2)cc1,DPP9,enzyme activity,inhibitor,,10 µM,,18
Cc1ncc(C)n2nc(/C=C/c3nc(N4CCCC4)cc(N4CCOCC4)n3)nc12,NR1H2,cell-free assay,,,10 µM,,-19
CC(C)N1CCC[C@H]1CNC(=O)c1cn(C2CCCC2)c(=O)c2c1c1ccccc1n2C,Cacna1b,ligand displacement,,radioligand,10 µM,,2
CC(C)C[C@H](NC(=O)[C@H]1O[C@@H]1C(=O)O)C(=O)NCCCCN=C(N)N,"Cathepsin B (CTSB, Homo sapiens, UniProt P07858)",enzyme activity,inhibitor,,5 nM,,77
CCN(CC)CCCC[C@H](NC(=O)[C@H](CC(C)C)NC(=O)[C@H](C)NC(=O)[C@H](Cc1ccccc1)NC(=O)c1ccc(C(C)(C)C)cc1)C(=O)N[C@@H](CO)C(=O)OC,HTR7,ligand displacement,,radioligand,10 µM,,8
O=C(Nc1cccnn1)N1CCN([C@@H]2CCOc3cc(C(F)(F)F)ccc32)CC1,NR1H2,cell-free assay,,,20 µM,,-6
COc1ccc(-c2oc3c(CC=C(C)C)c(O)cc(O)c3c(=O)c2O)cc1,Genome polyprotein protease,enzyme activity,inhibitor,FRET,100 µM,pH 7,19
COc1cc(Nc2ncc(F)c(Nc3ccc4c(n3)NC(=O)C(C)(C)O4)n2)cc(OC)c1OC,"Mitogen-activated protein kinase kinase kinase kinase 1 (MAP4K1, Homo sapiens, UniProt Q92918)",binding,,competition with immobilised ligand,10 µM,,70
CCOC(=O)c1ccc(OC(=O)CCCCCNC(=N)N)cc1,DPP9,enzyme activity,inhibitor,,10 µM,,14
O=C1c2c(O)cc(O)cc2O[C@H](c2cc(O)c(O)c(O)c2)[C@H]1O,Genome polyprotein protease,enzyme activity,inhibitor,FRET,100 µM,pH 7,23
